# Laboratory results from paper PMC10205660 (Chemistry (Weinheim an der Bergstrasse, Germany), 2023).
# Like-named read-outs stand apart in the source and are kept apart here.
# Experiments:
# K562 (leukemia) = assay: Antiproliferative activity, K562; format: cell-based
# A549 (lung cancer) = assay: Antiproliferative activity, A549; format: cell-based
# MCF7 (breast cancer) = assay: Antiproliferative activity, MCF7; format: cell-based
# [1] = test system: Hsp90-dependent client proteins (pAkt, Cyclin D1, GLUT1), Hsp70, Hsp90 in MCF7 cells; format: cell-based; conditions: MCF7, 48 h, Western blot; versus vehicle 0.25% DMSO
# How it was run: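 MCF7 cells exposed to test compound at the stated amounts for 48 h, alongside vehicle (0.25% DMSO) and 1 μM geldanamycin as the reference Hsp90 inhibitor. Cell lysates were immunoblotted for pAkt, Cyclin D1, GLUT1, Hsp70, Hsp90 and F1F0 ATP synthase.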
# MRC5 = conditions: read-out: IC50 against normal cell line MRC5; cited from earlier work
# HEK293 = conditions: read-out: IC50 against normal cell line HEK293; cited from earlier work
# [2] = test system: Hsp90-dependent client proteins (pAkt, Cyclin D1, GLUT1), Hsp70, Hsp90 in MCF7 cells; conditions: MCF7, 48-hour incubation; cited from earlier work
# [3] = test system: MCF7, K562 and A549 cell lines; assay: Antiproliferative activity, statements in text without a single cell line; format: cell-based; conditions: versus cruentaren A; cell line not stated
# [4] = Homo sapiens, K562, read-out: IC50 values K562, K562
# [5] = Homo sapiens, A549, read-out: IC50 values A549
# [6] = Homo sapiens, MCF7, read-out: IC50 values MCF7, MCF7
IC50 (K562 (leukemia); [4]) [nM],IC50 (A549 (lung cancer); [5]) [nM],IC50 (MCF7 (breast cancer); [6]) [nM],Compound,levels of Hsp70 and Hsp90 (heat shock response) [1],also measured
48.3,1750,6.37,"CCC[C@H](O)[C@@H](C)C(=O)NC/C=C/C[C@@H](C)[C@@H](O)[C@H](C)[C@@H]1C/C=C\C[C@H](C)[C@H](O)Cc2cc(OC)cc(O)c2C(=O)O1 [Compound 16, (2R,3S)-N-((5R,6R,7S,E)-7-((3S,8S,9R,Z)-9,14-dihydroxy-12-methoxy-8-methyl-1-oxo-3,4,7,8,9,10-hexahydro-1H-benzo[c][1]oxacyclododecin-3-yl)-6-hydroxy-5-methyloct-2-en-1-yl)-3-hydroxy-2-methylhexanamide]",remained at the same level as vehicle control,
,,,"CCCC(O)C(C)C(=O)NC/C=C\CC(C)C(O)C(C)C1C/C=C\CC(C)C(O)Cc2cc(OC)cc(O)c2C(=O)O1 (stereo not shown) [Compound 1, Cruentaren A, reference compound]",,"IC50 (MRC5): > 500 nM; IC50 (K562 (leukemia); read-out: IC50 values K562, K562): 1.5 nM; IC50 (HEK293): > 500 nM; IC50 (A549 (lung cancer); read-out: IC50 values A549, A549): 0.75 nM; IC50 (MCF7 (breast cancer); read-out: IC50 values MCF7, MCF7): 4.67 nM; degradation of Hsp90-dependent client proteins [2]: induced the degradation"
,,,"COC1=C2C[C@@H](C)C[C@H](OC)[C@H](O)[C@@H](C)/C=C(\C)[C@H](OC(N)=O)[C@@H](OC)/C=C\C=C(/C)C(=O)NC(=CC1=O)C2=O [geldanamycin, reference compound]",increased,
1270,1540,189,"CCC[C@H](O)[C@@H](C)C(=O)NC[C@H](O)[C@H](O)C[C@@H](C)[C@@H](O)[C@H](C)[C@@H]1C/C=C\C[C@H](C)[C@H](O)Cc2cc(OC)cc(O)c2C(=O)O1 [Compound 14, (2R,3S)-N-((2S,3R,5R,6R,7S)-7-((3S,8S,9R,Z)-9,14-dihydroxy-12-methoxy-8-methyl-1-oxo-3,4,7,8,9,10-hexahydro-1H-benzo[c][1]oxacyclododecin-3-yl)-2,3,6-trihydroxy-5-methyloctyl)-3-hydroxy-2-methylhexanamide]",,fold reduction in activity compared to cruentaren A [3]: ~ 40 fold
1320,2450,55.5,"CCC[C@H](O)[C@@H](C)C(=O)NC/C=C\C[C@@H](C)[C@@H](O)[C@H](C)[C@@H]1C/C=C\C[C@H](C)[C@H](OC(=O)[C@@H](C)N)Cc2cc(OC)cc(O)c2C(=O)O1 [Compound 4, (3S,8S,9R,Z)-14-hydroxy-3-((2S,3R,4R,Z)-3-hydroxy-8-((2R,3S)-3-hydroxy-2-methylhexanamido)-4-methyloct-6-en-2-yl)-12-methoxy-8-methyl-1-oxo-3,4,7,8,9,10-hexahydro-1H-benzo[c][1]oxacyclododecin-9-yl D-alaninate]",remained at the same level as vehicle control,
